The text below walks through data of paper PMC9091619 (RSC Advances, 2018).

Read-outs that look alike come from different tables or passages of the source. A value given as a limit tells only on which side of the number the result lay.

The subject of data set [1] is HL-60 (leukemia) cells. In words: In vitro cytotoxicity, MTT/MTS cell viability assay, HL-60. The data set is classed as cell-based, human. The conditions noted are these: read-out: IC50 ± SD, HL-60. An outline of the steps:
(§1)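 Human cancer lines from ATCC, grown in RPMI-1640 or DMEM with 10% FBS at 37 °C, 5% CO2. Seeding at 1 × 10^5 cells per mL: adherent cells 12 h before dosing, suspension cells at dosing. 48 h exposure to graded concentrations, in triplicate; cisplatin and paclitaxel as positive controls. MTS added for 4 h at 37 °C, lysis in 20% SDS–50% DMF, OD 490 nm. IC50 by Reed and Muench's method.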
(Tetrazolium dyes change colour on reduction, which living cells bring about.)

Data set [2] has as its system SMMC-7721 (hepatoma cells). As to the kind of experiment: In vitro cytotoxicity, MTT/MTS cell viability assay, SMMC-7721. It is filed as cell-based, human. The note with it: read-out: IC50 ± SD, SMMC-7721. An outline of the steps: as §1
Data set [3] concerns A-549 (lung cancer) cells. As to the kind of experiment: In vitro cytotoxicity, MTT/MTS cell viability assay, A-549. The conditions noted are these: read-out: IC50 ± SD, A-549. It is filed as cell-based, human. An outline of the steps: as §1
Data set [4] relates to MCF-7 (breast cancer) cells. As to the kind of experiment: In vitro cytotoxicity, MTT/MTS cell viability assay, MCF-7. The data set is classed as cell-based, human. The note with it: read-out: IC50 ± SD, MCF-7. An outline of the steps:
as §1

Data set [5] relates to SW480 (colon cancer) cells. As to the kind of experiment: In vitro cytotoxicity, MTT/MTS cell viability assay, SW480. The data set is classed as cell-based, human. The note with it: read-out: IC50 ± SD, SW480. An outline of the steps: as §1
In data set [6] the test system is human normal pulmonary epithelial cells (BEAS-2B). As to the kind of experiment: Growth inhibitory effect on normal cells, BEAS-2B. It is filed as cell-based. The note with it: for IC50: read-out: IC50 ± SD, BEAS-2B.
Data set [7] concerns five human cancer cell lines (HL-60, SMMC-7721, A-549, MCF-7 and SW480). As to the kind of experiment: Cytotoxicity against the panel of five tested cancer cell lines. The note with it: for cytotoxicity against the tested cancer cell lines (in words): five tested cancer cell lines; for IC50: Homo sapiens, read-out: IC50 against all the tested cancer cell lines. It is filed as cell-based. An outline of the steps: as §1

The term IC50 denotes the concentration needed to halve the response being measured. As for `COc1cccc2c1C(=O)c1c(O)c3c(c(O)c1C2=O)C[C@@](O)(C(=O)CO)C[C@@H]3O[C@H]1C[C@H](N)[C@H](O)[C@H](C)O1` [ADM, Adriamycin, reference compound], the half-inhibitory concentration (IC50) in data set [1] (Homo sapiens, HL-60, 48 h) was 0.14 µM; in data set [2] (Homo sapiens, SMMC-7721, 48 h), 0.9 ± 0.03 µM; in data set [3] (Homo sapiens, A549, 48 h), 0.3 ± 0.01 µM; in data set [4] (Homo sapiens, MCF7, 48 h) it was 0.9 ± 0.02 µM; in data set [5] (Homo sapiens, SW480, 48 h), 0.11 ± 0.01 µM; in data set [6] (Homo sapiens, BEAS-2B), greater than 40 µM.

Turning to `COc1c(O)cc2oc3cc(O)c(CC(O)C(C)(C)O)c(O)c3c(=O)c2c1CC=C(C)C` (stereo not drawn) [Compound 2a, 1,3,6-Trihydroxy-2-(2,3-dihydroxy-3-methylbutyl)-7-methoxy-8-(3-methyl-2-butenyl)xanthone], the IC50 in data set [1] (Homo sapiens, HL-60, 48 h) was 18.2 ± 0.48 µM; in data set [2] (Homo sapiens, SMMC-7721, 48 h), 23.4 ± 1.29 µM; in data set [3] (Homo sapiens, A549, 48 h), 19.8 ± 1.42 µM; in data set [4] (Homo sapiens, MCF7, 48 h), 23.7 ± 0.64 µM; in data set [5] (Homo sapiens, SW480, 48 h) it was greater than 40 µM; in data set [6] (Homo sapiens, BEAS-2B), 18.3 ± 0.51 µM. Moreover, the “cytotoxicity against the tested cancer cell lines (in words)” value (from here on “cytotoxicity”) in data set [7] is “slightly decreased activity or comparative activity”.

For the molecule `COc1c(O)cc2oc3cc(O)c(CC=C(C)C)c(O)c3c(=O)c2c1CC(O)C(C)(C)O` (stereo not drawn) [Compound 2b, 1,3,6-Trihydroxy-2-(3-methyl-2-butenyl)-7-methoxy-8-(2,3-dihydroxy-3-methylbutyl)xanthone], the half-inhibitory concentration (IC50) in data set [1] (Homo sapiens, HL-60, 48 h) was greater than 40 µM; in data set [2] (Homo sapiens, SMMC-7721, 48 h), greater than 40 µM; in data set [3] (Homo sapiens, A549, 48 h), greater than 40 µM; in data set [4] (Homo sapiens, MCF7, 48 h), greater than 40 µM; in data set [5] (Homo sapiens, SW480, 48 h), greater than 40 µM; in data set [7] it was greater than 40 µM.

For the molecule `COc1c(O)cc2oc3cc(O)c(CC(O)C(C)(C)O)c(O)c3c(=O)c2c1CC(O)C(C)(C)O` (stereo not drawn) [Compound 2c, 1,3,6-Trihydroxy-7-methoxy-2,8-bis(2,3-dihydroxy-3-methylbutyl)-9H-xanthen-9-one], the IC50 is greater than 40 µM in data set [1] (Homo sapiens, HL-60, 48 h); greater than 40 µM in data set [2] (Homo sapiens, SMMC-7721, 48 h); greater than 40 µM in data set [3] (Homo sapiens, A549, 48 h); greater than 40 µM in data set [4] (Homo sapiens, MCF7, 48 h); greater than 40 µM in data set [5] (Homo sapiens, SW480, 48 h); greater than 40 µM in data set [7]. The “cytotoxicity” value in data set [7] is given as “completely disappeared”.

Regarding `COc1c(O)cc2oc3cc(O)c(CC(O)C(C)(C)O)c(O)c3c(=O)c2c1CCC(C)C` (stereo not drawn) [Compound 2d, 1,3,6-Trihydroxy-2-(2,3-dihydroxy-3-methylbutyl)-7-methoxy-8-isopentyl-9H-xanthen-9-one], the concentration for half-maximal inhibition (IC50) in data set [1] (Homo sapiens, HL-60, 48 h) is 21.6 ± 2.41 µM; in data set [2] (Homo sapiens, SMMC-7721, 48 h) it was 26.9 ± 3.75 µM; in data set [3] (Homo sapiens, A549, 48 h), 36 ± 0.99 µM; in data set [4] (Homo sapiens, MCF7, 48 h), greater than 40 µM; in data set [5] (Homo sapiens, SW480, 48 h), greater than 40 µM; in data set [6] (Homo sapiens, BEAS-2B), greater than 40 µM. In addition, in data set [7], the “cytotoxicity” value was “slightly decreased activity or comparative activity”.

With `COc1c(O)cc2oc3cc(O)c(CCC(C)C)c(O)c3c(=O)c2c1CC(O)C(C)(C)O` (stereo not drawn) [Compound 2e, 1,3,6-Trihydroxy-2-isopentyl-7-methoxy-8-(2,3-dihydroxy-3-methylbutyl)-9H-xanthen-9-one], the IC50 was 18.7 ± 0.23 µM in data set [1] (Homo sapiens, HL-60, 48 h); greater than 40 µM in data set [2] (Homo sapiens, SMMC-7721, 48 h); greater than 40 µM in data set [3] (Homo sapiens, A549, 48 h); greater than 40 µM in data set [4] (Homo sapiens, MCF7, 48 h); greater than 40 µM in data set [5] (Homo sapiens, SW480, 48 h); greater than 40 µM in data set [6] (Homo sapiens, BEAS-2B). The “toxicity to BEAS-2B cells (in words)” value in data set [6] (BEAS-2B normal cells) is “non-cytotoxic”.

Regarding `COc1cc2oc3cc(OC)c(OC)c(CC=C(C)C)c3c(=O)c2c(OC)c1CC(OC)C(C)(C)OC` (stereo not drawn) [Compound 2i, 2-(2,3-Dimethoxy-3-methylbutyl)-1,3,6,7-tetramethoxy-8-(3-methylbut-2-en-1-yl)-9H-xanthen-9-one], the IC50 is greater than 40 µM in data set [1] (Homo sapiens, HL-60, 48 h); greater than 40 µM in data set [2] (Homo sapiens, SMMC-7721, 48 h); greater than 40 µM in data set [3] (Homo sapiens, A549, 48 h); greater than 40 µM in data set [4] (Homo sapiens, MCF7, 48 h); greater than 40 µM in data set [5] (Homo sapiens, SW480, 48 h). Moreover, the “cytotoxicity” value in data set [7] is on record as “disappearance of cytotoxicity”.

As to `COc1cc2oc3cc(OC)c(OC)c(CCC(C)C)c3c(=O)c2c(OC)c1CC(OC)C(C)(C)OC` (stereo not drawn) [Compound 2j, 2-(2,3-Dimethoxy-3-methylbutyl)-8-isopentyl-1,3,6,7-tetramethoxy-9H-xanthen-9-one], the concentration for half-maximal inhibition (IC50) in data set [1] (Homo sapiens, HL-60, 48 h) was greater than 40 µM; in data set [2] (Homo sapiens, SMMC-7721, 48 h), greater than 40 µM; in data set [3] (Homo sapiens, A549, 48 h) it was greater than 40 µM; in data set [4] (Homo sapiens, MCF7, 48 h) it was greater than 40 µM; in data set [5] (Homo sapiens, SW480, 48 h) it was greater than 40 µM. Moreover, in data set [7], the “cytotoxicity” value is listed as “disappearance of cytotoxicity”.

For `COc1c(O)cc2oc3cc(O)c(CC=C(C)C)c(O)c3c(=O)c2c1CC1OC1(C)C` (stereo not drawn) [Compound 2l, 1-((3,3-Dimethyloxiran-2-yl)methyl)-3,6,8-trihydroxy-2-methoxy-7-(3-methylbut-2-en-1-yl)-9H-xanthen-9-one], the half-maximal inhibitory concentration (IC50) is greater than 40 µM in data set [1] (Homo sapiens, HL-60, 48 h); greater than 40 µM in data set [2] (Homo sapiens, SMMC-7721, 48 h); greater than 40 µM in data set [3] (Homo sapiens, A549, 48 h); greater than 40 µM in data set [4] (Homo sapiens, MCF7, 48 h); greater than 40 µM in data set [5] (Homo sapiens, SW480, 48 h); greater than 40 µM in data set [7].

Turning to `COc1c(O)cc2oc3cc(O)c(CCC(C)(C)O)c(O)c3c(=O)c2c1CC=C(C)C` [Compound 2n, 1,3,6-Trihydroxy-2-(3-hydroxy-3-methylbutyl)-7-methoxy-8-(3-methylbut-2-en-1-yl)-9H-xanthen-9-one], the half-inhibitory concentration (IC50) stood at 14.4 ± 0.05 µM in data set [1] (Homo sapiens, HL-60, 48 h); 26.3 ± 1.04 µM in data set [2] (Homo sapiens, SMMC-7721, 48 h); 17 ± 0.77 µM in data set [3] (Homo sapiens, A549, 48 h); 24.6 ± 0.47 µM in data set [4] (Homo sapiens, MCF7, 48 h); 22.7 ± 2.35 µM in data set [5] (Homo sapiens, SW480, 48 h); 29.3 ± 1.02 µM in data set [6] (Homo sapiens, BEAS-2B). For the same molecule, in data set [7], the “cytotoxicity” value is given as “slightly decreased activity or comparative activity”.

Regarding `O=c1c2ccc(O)cc2oc2cc(O)cc(O)c12` [Compound 2u, 1,3,6-Trihydroxy-9H-xanthen-9-one], the IC50 in data set [1] (Homo sapiens, HL-60, 48 h) is greater than 40 µM; in data set [2] (Homo sapiens, SMMC-7721, 48 h), greater than 40 µM; in data set [3] (Homo sapiens, A549, 48 h) it was greater than 40 µM; in data set [4] (Homo sapiens, MCF7, 48 h), greater than 40 µM; in data set [5] (Homo sapiens, SW480, 48 h), greater than 40 µM.

For the molecule `N.N.[Cl][Pt][Cl]` [DDP, Cisplatin, reference compound], the concentration for half-maximal inhibition (IC50) in data set [1] (HL-60 cells, 48 h exposure) is 3.19 ± 0.18 µM; in data set [2] (SMMC-7721 cells, 48 h exposure), 18 ± 0.49 µM; in data set [3] (A-549 cells, 48 h exposure), 13.8 ± 0.74 µM; in data set [4] (MCF-7 cells, 48 h exposure), 28.4 ± 3.71 µM; in data set [5] (SW480 cells, 48 h exposure), 14.8 ± 2.15 µM; in data set [6] (BEAS-2B normal pulmonary epithelial cells), greater than 40 µM.

As for Mangostanin [Compound 2m], the 50% inhibitory concentration (IC50) in data set [1] (HL-60 cells, 48 h exposure) is greater than 40 µM; in data set [3] (A-549 cells, 48 h exposure), greater than 40 µM; in data set [4] (MCF-7 cells, 48 h exposure), greater than 40 µM; in data set [5] (SW480 cells, 48 h exposure), greater than 40 µM. The “cytotoxicity” value in data set [7] is listed as “slightly decreased activity or comparative activity”.
